Assay results as given in PMC10392812 (Journal of the American Chemical Society, 2023).

Biological target: T1, EDC3 (Homo sapiens, UniProt Q96F86)
T1 sequence (Q96F86 1-508): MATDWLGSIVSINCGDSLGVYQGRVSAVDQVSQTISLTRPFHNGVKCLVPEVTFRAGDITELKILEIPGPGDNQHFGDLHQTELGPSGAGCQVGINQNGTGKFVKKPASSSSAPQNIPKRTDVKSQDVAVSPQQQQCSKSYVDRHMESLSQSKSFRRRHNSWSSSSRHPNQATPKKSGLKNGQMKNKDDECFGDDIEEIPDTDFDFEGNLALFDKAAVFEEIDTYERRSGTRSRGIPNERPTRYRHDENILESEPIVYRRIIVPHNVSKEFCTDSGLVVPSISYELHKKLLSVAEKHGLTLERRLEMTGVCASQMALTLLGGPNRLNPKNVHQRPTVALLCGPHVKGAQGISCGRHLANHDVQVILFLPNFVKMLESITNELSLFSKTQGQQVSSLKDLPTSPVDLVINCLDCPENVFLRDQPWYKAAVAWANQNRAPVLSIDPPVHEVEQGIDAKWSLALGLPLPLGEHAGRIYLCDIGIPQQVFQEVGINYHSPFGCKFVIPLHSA
Assay: competitive gel-based ABPP in situ
Assay type: cell-based
Procedure, shortened: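 Recombinant EDC3-expressing HEK293T cells pretreated with test compound (0.1–100 µM, 2 h); lysed, and soluble proteomes labelled with HHS-465 Tyr/Lys-reactive sulfonyl-triazole probe (100 µM, 1 h, RT). CuAAC to rhodamine-azide, SDS-PAGE and in-gel fluorescence scanning. IC50 estimated from dose-dependent loss of EDC3 probe labelling; mean ± SEM, n = 3 biologically independent replicates.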

IC50: ~6 µM
Structure (SMILES): COc1ccc(S(=O)(=O)n2cc(CS(C)(=O)=O)nn2)cc1 [AHL-030]
